Like-named read-outs stand apart in the source and are kept apart here.
Key:
KB (epidermal carcinoma) = experiment: Cytotoxicity, WST-8 cell viability; type: cell-based, human; details: read-out: Cancer cell lines IC50 KB
Summary of the method: (§1)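 Cells were seeded at 10,000 cells/well and grown for 24 h. Test compounds were dissolved in DMSO, diluted in medium and added at 80, 40, 20 and 10 µM. Cells were then incubated for 48 h. Viability was read with WST-8 plus 1-methoxy PMS as formazan absorbance at 450 nm. Controls were doxorubicin (positive) and 0.25% DMSO (vehicle). IC50 came from concentration-response curves, mean ± SD (n = 3).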

[1] = test system: BT-549 (breast carcinoma); experiment: Cytotoxicity, WST-8 cell viability; type: cell-based, human; details: read-out: Cancer cell lines IC50 BT-549
Summary of the method: as §1

SK-MEL (melanoma) = experiment: Cytotoxicity, WST-8 cell viability; type: cell-based, human; details: read-out: Cancer cell lines IC50 SK-MEL
Summary of the method: as §1

[2] = test system: SK-OV-3 (ovarian carcinoma); experiment: Cytotoxicity, WST-8 cell viability; type: cell-based, human; details: read-out: Cancer cell lines IC50 SK-OV-3
Summary of the method: as §1

Vero kidney cells = experiment: Cytotoxicity, WST-8 cell viability, non-cancer kidney cells; type: cell-based; details: read-out: Kidney cells IC50 Vero
Summary of the method: as §1

hHDAC8 = biological target: T1, hHDAC8 (Homo sapiens, UniProt Q9BY41); experiment: biochemical; type: biochemical; details: for hHDAC8 % @1 µM: inhibitor at 1 µM; for hHDAC8 % @10 µM: inhibitor at 10 µM
T1 sequence (Q9BY41 1-377): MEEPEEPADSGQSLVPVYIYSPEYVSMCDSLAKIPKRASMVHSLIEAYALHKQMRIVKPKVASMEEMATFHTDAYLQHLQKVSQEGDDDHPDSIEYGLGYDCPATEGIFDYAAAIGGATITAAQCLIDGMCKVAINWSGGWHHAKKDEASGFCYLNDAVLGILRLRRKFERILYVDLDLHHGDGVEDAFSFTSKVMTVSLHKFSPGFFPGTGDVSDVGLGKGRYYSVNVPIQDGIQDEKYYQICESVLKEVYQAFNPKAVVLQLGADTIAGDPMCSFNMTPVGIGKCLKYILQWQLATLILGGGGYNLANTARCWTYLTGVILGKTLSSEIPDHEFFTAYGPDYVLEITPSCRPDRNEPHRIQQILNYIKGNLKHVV

drHDAC10 = biological target: T2, drHDAC10 (Danio rerio, UniProt F1QCV2); experiment: Enzymatic in vitro HDAC10 inhibition assay; type: biochemical, zebrafish
T2 sequence (F1QCV2 1-675): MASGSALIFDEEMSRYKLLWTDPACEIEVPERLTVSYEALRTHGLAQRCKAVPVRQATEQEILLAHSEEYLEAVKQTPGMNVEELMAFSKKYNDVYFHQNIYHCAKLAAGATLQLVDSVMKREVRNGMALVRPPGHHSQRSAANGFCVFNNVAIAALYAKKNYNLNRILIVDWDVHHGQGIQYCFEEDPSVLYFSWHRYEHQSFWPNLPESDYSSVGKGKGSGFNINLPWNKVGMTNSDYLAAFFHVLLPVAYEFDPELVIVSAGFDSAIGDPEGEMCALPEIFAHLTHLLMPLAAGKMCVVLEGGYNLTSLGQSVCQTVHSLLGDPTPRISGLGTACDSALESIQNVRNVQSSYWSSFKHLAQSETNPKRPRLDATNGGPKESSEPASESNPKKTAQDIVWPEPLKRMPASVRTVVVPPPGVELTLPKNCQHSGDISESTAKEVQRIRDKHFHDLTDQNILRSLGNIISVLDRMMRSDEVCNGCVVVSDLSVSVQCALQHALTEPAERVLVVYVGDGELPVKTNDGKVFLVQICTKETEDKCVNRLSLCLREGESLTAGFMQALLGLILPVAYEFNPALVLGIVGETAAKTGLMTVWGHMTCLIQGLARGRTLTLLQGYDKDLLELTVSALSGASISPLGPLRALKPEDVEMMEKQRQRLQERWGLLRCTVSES
Summary of the method: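 Recombinant wild-type drHDAC10 (5 nM final) was preincubated 5 min with test compound at various concentrations in 20 mM HEPES pH 7.4 with 0.5 mg/mL BSA. The reaction was started with 50 µM Ac-spermidine-AMC and incubated 25 min at 25 °C. A stop solution containing 16 mM NDA derivatized the released primary amine. Fluorescence was read at λex 330 nm and λem 390 nm.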

hHDAC6 = biological target: T3, hHDAC6 (Homo sapiens, UniProt Q9UBN7); experiment: biochemical
T3 sequence (Q9UBN7 1-1215): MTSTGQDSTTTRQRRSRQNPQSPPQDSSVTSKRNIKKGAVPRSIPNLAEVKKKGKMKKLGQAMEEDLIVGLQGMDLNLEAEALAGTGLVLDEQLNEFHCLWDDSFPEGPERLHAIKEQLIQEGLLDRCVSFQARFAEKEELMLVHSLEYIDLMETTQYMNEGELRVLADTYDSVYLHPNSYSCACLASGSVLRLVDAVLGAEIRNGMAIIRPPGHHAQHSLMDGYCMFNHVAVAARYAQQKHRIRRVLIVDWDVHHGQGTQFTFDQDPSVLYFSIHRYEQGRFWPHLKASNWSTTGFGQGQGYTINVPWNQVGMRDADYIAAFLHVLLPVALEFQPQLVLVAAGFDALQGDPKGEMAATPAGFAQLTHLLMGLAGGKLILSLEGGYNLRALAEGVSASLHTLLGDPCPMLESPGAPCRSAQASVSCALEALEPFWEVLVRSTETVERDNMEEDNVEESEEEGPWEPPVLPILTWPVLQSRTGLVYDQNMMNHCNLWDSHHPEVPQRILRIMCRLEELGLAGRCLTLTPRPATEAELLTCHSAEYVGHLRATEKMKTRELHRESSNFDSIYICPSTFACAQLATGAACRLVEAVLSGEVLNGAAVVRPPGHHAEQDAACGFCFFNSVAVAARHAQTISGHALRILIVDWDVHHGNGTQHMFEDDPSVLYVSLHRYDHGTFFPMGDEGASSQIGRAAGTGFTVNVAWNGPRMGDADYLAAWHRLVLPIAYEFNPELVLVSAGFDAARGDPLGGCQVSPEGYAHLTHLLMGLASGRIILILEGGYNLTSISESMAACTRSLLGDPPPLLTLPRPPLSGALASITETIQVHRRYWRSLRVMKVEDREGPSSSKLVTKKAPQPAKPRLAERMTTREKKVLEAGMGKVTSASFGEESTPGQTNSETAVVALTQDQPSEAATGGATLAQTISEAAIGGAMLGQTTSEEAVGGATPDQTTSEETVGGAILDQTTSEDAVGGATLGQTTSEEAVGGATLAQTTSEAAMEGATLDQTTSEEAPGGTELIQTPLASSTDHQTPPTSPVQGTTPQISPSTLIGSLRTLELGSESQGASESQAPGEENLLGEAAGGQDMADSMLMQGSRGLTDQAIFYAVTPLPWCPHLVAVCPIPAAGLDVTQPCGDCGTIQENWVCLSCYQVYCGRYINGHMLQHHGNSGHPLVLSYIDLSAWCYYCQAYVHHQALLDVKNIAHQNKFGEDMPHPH

hHDAC1 = hHDAC1 (Homo sapiens, UniProt Q13547); experiment: biochemical; type: biochemical; details: for hHDAC1 % @1 µM: inhibitor at 1 µM; for hHDAC1 % @10 µM: inhibitor at 10 µM
LLC-PK1 kidney cells = experiment: Cytotoxicity, WST-8 cell viability, non-cancer kidney cells; type: cell-based; details: read-out: Kidney cells IC50 LLC-PK1; 48 h incubation, mean ± SD (n = 3)
Summary of the method: as §1

[3] = Chlorocebus sabaeus, Vero, 48 h
[4] = 48 h incubation, mean ± SD (n = 3)
[5] = read-out: IC50 drHDAC10 ± SD, zebrafish HDAC10, recombinant wild type
[6] = read-out: hHDAC6 IC50, recombinant human HDAC6

hHDAC1, sequence (Q13547 whole entry): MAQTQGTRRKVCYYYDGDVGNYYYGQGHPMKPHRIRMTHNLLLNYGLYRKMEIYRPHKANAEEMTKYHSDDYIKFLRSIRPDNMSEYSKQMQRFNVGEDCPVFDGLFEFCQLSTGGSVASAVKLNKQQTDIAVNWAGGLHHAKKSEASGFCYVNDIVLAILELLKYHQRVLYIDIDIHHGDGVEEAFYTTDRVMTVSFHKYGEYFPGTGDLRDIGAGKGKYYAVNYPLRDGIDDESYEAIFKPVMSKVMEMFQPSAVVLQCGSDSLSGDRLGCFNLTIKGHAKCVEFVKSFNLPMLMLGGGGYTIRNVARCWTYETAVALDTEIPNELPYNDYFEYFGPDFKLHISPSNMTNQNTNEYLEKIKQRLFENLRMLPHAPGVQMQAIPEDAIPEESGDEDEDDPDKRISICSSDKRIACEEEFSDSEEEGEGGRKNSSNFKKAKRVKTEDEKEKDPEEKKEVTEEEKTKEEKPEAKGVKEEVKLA

Row | SMILES | IC50 (KB (epidermal carcinoma); Homo sapiens, 48 h) [µM] | IC50 ([1]; Homo sapiens, BT-549, 48 h) [µM] | IC50 (SK-MEL (melanoma); Homo sapiens, 48 h) [µM] | IC50 ([2]; Homo sapiens, SK-OV-3, 48 h) [µM] | IC50 (Vero kidney cells; [3]) [µM] | IC50 (hHDAC8) [µM] | IC50 (drHDAC10) [µM] | IC50 (hHDAC6) [µM] | hHDAC1 % @1 µM (hHDAC1) [%] | hHDAC1 % @10 µM (hHDAC1) [%] | hHDAC8 % @1 µM (hHDAC8) [%] | hHDAC8 % @10 µM (hHDAC8) [%] | other results
1 | O=C(NO)c1ccc(NCc2cnc3ccccc3c2)cc1 [Compound 2f, N-hydroxy-4-((quinolin-3-ylmethyl)amino)benzamide] | 9.72 ± 0.73 | 14.8 ± 2.65 | 15.2 ± 1.21 | 10.9 ± 2.89 | 3.92 ± 0.24 | 0.21 ± 0.01 | 0.11 ± 0.01 | 0.0025 ± 0.0003 |  |  |  |  | 
2 | Cc1ccc(S(=O)(=O)n2cc(CN3CCN(c4ccc(C(=O)NO)cc4)CC3)c3ccccc32)cc1 [Compound 2e, N-hydroxy-4-(4-((1-tosyl-1H-indol-3-yl)methyl)piperazin-1-yl)benzamide] | 10 ± 0.7 | 9.71 ± 0.28 | 8.82 ± 0.7 | 8.62 ± 0.42 | 13.2 ± 1.82 |  | 0.075 ± 0.012 |  | 7.3 | 67.2 | 26.9 | 87.9 | decrease in HDAC10 activity compared to unsubstituted counterpart compound 2b (drHDAC10; tosyl analogue vs compound 2b): ~38 fold; hHDAC6 % @1 µM (hHDAC6; inhibitor at 1 µM): 35.3%; hHDAC6 % @10 µM (hHDAC6; inhibitor at 10 µM): 95%
3 | CN1CCc2c(c3ccccc3n2Cc2ccc(C(=O)NO)cc2)C1 [Tubastatin A, reference compound] |  |  |  |  |  |  | 0.05 ± 0.003 |  | 7.6 | 29.9 | 46.4 | 84 | 
4 | Cc1ccc(S(=O)(=O)n2cc(CNCc3ccc(C(=O)NO)cc3)c3ccccc32)cc1 [Compound 2c, N-hydroxy-4-((((1-tosyl-1H-indol-3-yl)methyl)amino)methyl) benzamide] |  |  |  |  |  |  |  |  | 22.2 | 72.8 | 65.1 | 97.3 | IC50 (KB (epidermal carcinoma); [4]): 20.2 ± 0.32 µM; IC50 [1, 4]: 16.5 ± 0.32 µM; IC50 (SK-MEL (melanoma); [4]): 15.1 ± 0.94 µM; IC50 [2, 4]: 21.4 ± 1.89 µM; IC50 (Vero kidney cells; [4]): 21.4 ± 1.27 µM; IC50 (drHDAC10; [5]): 0.0045 ± 0.0003 µM; reduction in HDAC10 inhibitory activity compared to compound 2a (drHDAC10; tosyl analogue vs compound 2a): ~10 fold; IC50 (LLC-PK1 kidney cells): 16.6 ± 3.93 µM; IC50 (hHDAC6; [6]): 0.051 ± 0.005 µM
5 | COc1cccc2c1C(=O)c1c(O)c3c(c(O)c1C2=O)C[C@@](O)(C(=O)CO)C[C@@H]3O[C@H]1C[C@H](N)[C@H](O)[C@H](C)O1 [Doxorubicin, reference compound] | 2.3 | 3.44 | 2.52 | 2.01 | > 11 |  |  |  |  |  |  |  | 
6 | O=C(NO)c1ccc(N2CCN(Cc3cnc4ccccc4c3)CC2)cc1 [Compound 2g, N-hydroxy-4-{4-[(quinolin-3-yl)methyl]piperazin-1-yl}benzamide] | > 69 | > 69 | > 69 | > 69 | 51 ± 1.95 |  |  |  | 32.1 | 79.4 |  |  | IC50 (hHDAC8; read-out: hHDAC8 IC50, recombinant human HDAC8): 0.3 ± 0.02 µM; IC50 (drHDAC10; [5]): 0.011 ± 0.001 µM; IC50 (hHDAC6; [6]): 0.13 ± 0.01 µM
7 | Cc1ccc(S(=O)(=O)n2cc(CNc3ccc(C(=O)NO)cc3)c3ccccc32)cc1 [Compound 2d, N-hydroxy-4-(((1-tosyl-1H-indol-3-yl)methyl)amino)benzamide] | 13.3 ± 0.33 | 11.4 ± 0.16 | 8.38 ± 2.11 | 12.6 ± 0.98 | 50.5 ± 9.74 |  | 0.29 ± 0.06 | 0.053 ± 0.005 | 1.3 | 38.9 | 49.2 | 98.9 | 
8 | O=C(NO)c1ccc(N2CCN(Cc3c[nH]c4ccccc34)CC2)cc1 [Compound 2b, 4-(4-((1H-indol-3-yl)methyl)piperazin-1-yl)-N-hydroxybenzamide] | 12.1 ± 1.41 | 16.8 ± 3.63 | 26 ± 3.62 | 11.4 ± 4.04 | 5.99 ± 0.4 | 0.074 ± 0.006 | 0.002 ± 0.0001 | 0.073 ± 0.003 | 48.4 | 90.6 |  |  | 
9 | O=C(NO)c1ccc(CNCc2c[nH]c3ccccc23)cc1 [Compound 2a, 4-((((1H-indol-3-yl)methyl)amino)methyl)-N-hydroxybenzamide] | 72.8 ± 2.4 | > 80 | > 80 | 61 ± 14.4 | 62.6 ± 2.39 | 0.35 ± 0.02 | 0.00041 ± 2e-05 | 0.037 ± 0.002 |  |  |  |  | IC50 (hHDAC1): 4.5 ± 0.2 µM; selectivity of HDAC10 over HDAC6 (drHDAC10; ratio of HDAC6 to HDAC10 IC50): approximately 90 fold

— publication PMC12475083 (Scientific Reports, 2025)
